Cytotoxicity data for 94 compounds are collected here from ChEMBL document CHEMBL4513216, “Probing the Open Global Health Chemical Diversity Library for Multistage-Active Starting Points for Next-Generation Antimalarials” (ACS Infect Dis, 2020).

This data set can be described thus: Toxicity liver stage against HepG2, at 10uM. The arrangement: test concentration 10 uM, cell line HepG2-A16-CD81EGFP. The note with it: human, HepG2-A16-CD81EGFP cells; read-out: INHIBITION
It counts as cell-based. In a few lines: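 Uninfected HepG2-A16-CD81EGFP cells, 3 × 10^3 per well, 1536-well, plated on prespotted compound at 10 μM final, parasite-free screening media added to match infected plates; puromycin 10 μM positive, DMSO 0.5% negative; run in parallel with 48 h PbLuc assay at 37 °C, 5% CO2; viability by CellTiter-Glo luminescence, normalized to controls.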
Turning to `COc1ccc(CNC[C@H]2COCc3nc4cccnc4n32)cc1`, the cytotoxicity at 10 µM was -0.61%.

As to `COc1ccccc1C(=O)Nc1ccc([C@@H](O)[C@H]2COCC(=O)N2)cc1`, the cytotoxicity at 10 µM turned out to be 1.17%.

In the case of `CN1C[C@@H](NC(=O)C2CC2)C[C@H]1c1nc(-c2cnccn2)no1`, the cytotoxicity at 10 µM was found to be 0.611%.

Take `CC(=O)N1CC[C@H]2CC(=O)N(C3CC3)CC[C@H]2C1`: the cytotoxicity at 10 µM is -0.434%.

Turning to `COCCNc1nc(N2CCCC2)nc2nccnc12`, the cytotoxicity at 10 µM worked out at 0.649%.

With `Cc1occc(=O)c1OCc1noc(C(=O)NC2CCCC2)n1`, the cytotoxicity at 10 µM amounted to 0.618%.

Consider `COc1cc2c(cc1OC)C(=O)C(Sc1nncn1C)C2` (centres undefined), for which the cytotoxicity at 10 µM was -5.65%.

For `COc1ccc(NC(=O)c2nc(C)sc2C(C)C)cn1`, the cytotoxicity at 10 µM stood at 0.847%.

With `CC(=O)c1c(C)nn(CC(=O)Nc2ccc(Br)cc2)c1C`, the cytotoxicity at 10 µM is -9.87%.

For the compound `Cc1nccn1-c1ccc(=O)n(CCNC(=O)c2c(F)cccc2Cl)n1`, the cytotoxicity at 10 µM is -9.98%.

In the case of `COc1ccc(OC)c(-c2cc(C(=O)NCC3(CO)CC3)n(C)n2)c1`, the cytotoxicity at 10 µM is -2.46%.

As for `O=C(O)CC(CC(=O)NCCc1cccs1)c1cccs1` (centres undefined), the cytotoxicity at 10 µM is -11.4%.

For the compound `COc1c2ccc(C(=O)NCCCn3ncccc3=O)cc2nn1C`, the cytotoxicity at 10 µM was 0.905%.

Take `CC(=O)N1CCc2[nH]c(=O)ccc2C1`: the cytotoxicity at 10 µM stood at 0.351%.

With `O=C1Nc2ccccc2C1C1CCN(C(=O)C2CC2)CC1` (centres undefined), the cytotoxicity at 10 µM is -1.24%.

As for `O=C(C1CCCC1)N1C[C@@H]2CCNC[C@@H]21`, the cytotoxicity at 10 µM is -0.155%.

For the compound `Cc1occc1C(=O)N1CCn2c(Cn3cncn3)cnc2C1C` (centres undefined), the cytotoxicity at 10 µM was -5.17%.

Take `CC(C)CCN1C2(CCN(C(=O)N(C)C)C2)c2ccccc2S1(=O)=O` (centres undefined): the cytotoxicity at 10 µM came to 2.11%.

As to `Cc1cccc(C(=O)N2CCC3(CC(C(=O)N(C)C(C)C)=NO3)C2)c1` (centres undefined), the cytotoxicity at 10 µM was -127%.

Take `CCOC(=O)N1CCN(c2nc(NCCO)c3ccccc3n2)CC1`: the cytotoxicity at 10 µM was -1.32%.

As to `Cc1ccc(N2N=C(C(=O)O)S(=O)(=O)c3cccnc32)cc1`, the cytotoxicity at 10 µM is -8.87%.

As for `COCC(=O)NCCn1ccc2c(OC)cccc21`, the cytotoxicity at 10 µM amounted to 3.07%.

In the case of `O=C(COc1coc(CN2CCOCC2)cc1=O)c1ccc(Cl)cc1`, the cytotoxicity at 10 µM is -10.6%.

With `COCCNC(=O)CN1CC=C(n2c(C)nc(=O)c3ccccc32)CC1`, the cytotoxicity at 10 µM is -5.45%.

Regarding `CC(=O)N1CCCC1(C(=O)N1CCCC1)c1cnccn1` (centres undefined), the cytotoxicity at 10 µM came out at 0.142%.

As to `Cn1ncc(Cl)c1C(=O)NCCN1CCC(O)(c2ccc(F)cc2)CC1`, the cytotoxicity at 10 µM was 4.71%.

For `Cn1cnc(NC(=O)C2CC(=O)N(c3cccc(F)c3)C2)n1` (centres undefined), the cytotoxicity at 10 µM was 4.28%.

Consider `Cc1ccc(S(=O)(=O)N2CC[C@@H]3C[C@H](NC(=O)c4n[nH]cc4Cl)[C@@H]32)cc1`, for which the cytotoxicity at 10 µM turned out to be 4.31%.

On to `COCC(=O)N[C@@H]1CN(Cc2c[nH]nc2-c2cccs2)C[C@H]1O`, for which the cytotoxicity at 10 µM turned out to be 1.48%.

For `CCC(CN1CCCC1)NC(=O)Cc1c(C)[nH]c2cc(C)cc(C)c12` (centres undefined), the cytotoxicity at 10 µM was determined as 2.73%.

Take `CCC(CN1CCOCC1)NC(=O)Cc1c(C)[nH]c2cc(C)cc(C)c12` (centres undefined): the cytotoxicity at 10 µM was found to be 19.6%.

On to `CC(C)c1ncc(CN2CCOC(C(=O)Nc3ccccc3)C2)cn1` (centres undefined), for which the cytotoxicity at 10 µM is -25.3%.

As to `Cc1ccc(-c2cc(N)c(=O)n(CC(=O)NC3CCCC3)n2)s1`, the cytotoxicity at 10 µM was -20.3%.

As for `CC(=O)N1CCCC(Cc2cnc(C(=O)N3CCC(C)CC3)cn2)C1` (centres undefined), the cytotoxicity at 10 µM was 4.82%.

Regarding `Cc1ccc(C(=O)N2CCN(c3ncnc4nc(N)ccc34)CC2)o1`, the cytotoxicity at 10 µM came out at 7.55%.

In the case of `CC(C)CC(CCO)CNC(=O)N1CCOC2(CCCC2)C1` (centres undefined), the cytotoxicity at 10 µM is 6.37%.

For the compound `CCc1noc(C(C)N2CCN(CCc3ccncc3)CC2)n1` (centres undefined), the cytotoxicity at 10 µM came to 1.6%.

Turning to `CSc1ccc(C(C)NC(=O)c2cc(C)on2)cc1` (centres undefined), the cytotoxicity at 10 µM came to 6.01%.

As for `Cc1cc(C)cc(N(C)S(=O)(=O)c2cc3c(c(C(=O)O)c2)OCCO3)c1`, the cytotoxicity at 10 µM is -4.02%.

Take `Cn1cc(C(=O)CC2CCCN2C(=O)c2ccc(Cl)cn2)cn1` (centres undefined): the cytotoxicity at 10 µM is -9.23%.

As to `CCc1nc(CCNC(=O)NC2CCN(C(C)C)C2)sc1C` (centres undefined), the cytotoxicity at 10 µM is -7.63%.

With `Cc1nnc(NCC2(c3ccccc3)CCOCC2)c(C#N)c1C`, the cytotoxicity at 10 µM came out at 7.35%.

For the compound `Cc1ccc(CNC(=O)NC2CCCN(c3ncccn3)C2)cn1` (centres undefined), the cytotoxicity at 10 µM came to 3.08%.

In the case of `CN(Cc1nccn1CC(F)(F)F)C(=O)c1ccc2c(c1)OCO2`, the cytotoxicity at 10 µM turned out to be 1.09%.

With `Cc1noc(CNc2cccc(C(=O)N3CCCC(O)C3)c2)n1` (centres undefined), the cytotoxicity at 10 µM was -0.961%.

Turning to `Cc1ncsc1CNC(=O)N1CCN(Cc2ccccc2)CC1C` (centres undefined), the cytotoxicity at 10 µM is -131%.

With `O=c1oc2ccccc2n1CCCN1CCCC1c1ccc(O)cc1` (centres undefined), the cytotoxicity at 10 µM was 7.87%.

On to `O=C(CCn1nnc2ccccc2c1=O)N(CC1CCOC1)C1CC1` (centres undefined), for which the cytotoxicity at 10 µM is -8.5%.

As for `O=C(C1CC(=O)N(c2ccccc2Br)C1)N1CCC2(CC1)OCCO2` (centres undefined), the cytotoxicity at 10 µM stood at 11.3%.

Regarding `COc1cc(C)nc(N2CCN(C(=O)CCc3nccs3)CC2)n1`, the cytotoxicity at 10 µM was -15.8%.

With `O=C(NCC1CC1)Nc1cccc(N2CCN(CC3CC3)CC2)c1`, the cytotoxicity at 10 µM was -13.3%.

On to `c1ccc(CO[C@@H]2CN(Cc3ccoc3)[C@@H]3COC[C@@H]32)nc1`, for which the cytotoxicity at 10 µM was -105%.

Regarding `CCN(Cc1nccn1C)C(=O)c1ccc(NCc2ccccc2)nc1`, the cytotoxicity at 10 µM is -14.3%.

Consider `O=C1CCCCCN1CCC(=O)N1CCCC(c2ccn[nH]2)C1` (centres undefined), for which the cytotoxicity at 10 µM is 9.01%.

Consider `CN(CCC(O)c1ccccc1)c1cc(C2CC2)ncn1` (centres undefined), for which the cytotoxicity at 10 µM was -141%.

`CN(C)CC1(O)CCCN(Cc2cnc(-c3ccco3)nc2)CC1` (centres undefined): the cytotoxicity at 10 µM is -8.58%.

Turning to `COCCNCC1(O)CCCN(Cc2ccc(F)c(F)c2)C1=O` (centres undefined), the cytotoxicity at 10 µM was 3.93%.

On to `O=C(CCCn1cncn1)N1CCC2(CCCN(CC3CC3)C2=O)C1` (centres undefined), for which the cytotoxicity at 10 µM is -0.611%.

Turning to `OC1CCN(CCNc2ncc3c(n2)CCN3c2ccccc2)CC1`, the cytotoxicity at 10 µM stood at 5.84%.

Take `CCCc1cc(C(=O)N(C)Cc2cccc3cnccc23)n(C)n1`: the cytotoxicity at 10 µM was found to be 0.109%.

On to `COc1ccc(CCCC(=O)N2C[C@H](C3CC3)[C@@H](N(C)C)C2)cc1`, for which the cytotoxicity at 10 µM is 0.624%.

As to `N#Cc1cccc(N2CCC3(CCC(=O)N(CC4CCCO4)C3)CC2)n1` (centres undefined), the cytotoxicity at 10 µM was 4.11%.

`O=C(NCCc1csc(-c2cnccn2)n1)c1cnn[nH]1`: the cytotoxicity at 10 µM was determined as 6.46%.

Take `Cn1ccnc1SCCNC1CCN(c2ncccn2)CC1`: the cytotoxicity at 10 µM was -7.63%.

For the compound `CN(C(=O)c1ccc(C2CCCO2)s1)C1CCS(=O)(=O)CC1` (centres undefined), the cytotoxicity at 10 µM stood at 1.72%.

Regarding `O=C1O[C@@H]2CN(Cc3ccccc3)C[C@@H]2N1CCCN1CCOCC1`, the cytotoxicity at 10 µM is -1.18%.

Consider `c1cnn(Cc2nnc(C3CCN(C4CCOCC4)CC3)n2C2CC2)c1`, for which the cytotoxicity at 10 µM was -15.2%.

As for `CC(=O)NCCC1CCCCN1S(=O)(=O)c1cccc(C#N)c1` (centres undefined), the cytotoxicity at 10 µM was -10.8%.

As to `CCn1c(Cn2cncn2)nnc1C1CCN(Cc2ccc(C)o2)CC1`, the cytotoxicity at 10 µM was -12.9%.

As to `COCc1cn([C@@H]2c3ccccc3C3(CCNCC3)[C@H]2O)nn1`, the cytotoxicity at 10 µM came to 1.2%.

For the compound `CSCCC(=O)N1CCC(Oc2cc(C)ccc2F)(C(=O)O)CC1`, the cytotoxicity at 10 µM was -6.02%.

Consider `O=C(c1coc(COc2cccc(F)c2)n1)N1CC[C@H](O)[C@@H](O)C1`, for which the cytotoxicity at 10 µM was -11%.

For `O=C(CN1CCOC(Cn2cccn2)C1)NCCc1cccs1` (centres undefined), the cytotoxicity at 10 µM was -11.3%.

Consider `CCOCC(O)CN1CCN(C(=O)c2cnc3n[nH]c(C)c3c2)CC1` (centres undefined), for which the cytotoxicity at 10 µM is -7.69%.

In the case of `CC(NC(=O)Nc1cccnc1N1CCCC1)c1nncn1C` (centres undefined), the cytotoxicity at 10 µM is -10.1%.

Consider `O=C(CCN1CCCC1)Nc1c2c(cc3c1CCC3)CCC2`, for which the cytotoxicity at 10 µM is 6.3%.

With `Cc1occc1C(=O)N1CCc2c(CNS(C)(=O)=O)cncc2C1`, the cytotoxicity at 10 µM is 8.68%.

With `O=C1CCCN1Cc1nnn2c1CN(c1cccnc1)CCC2`, the cytotoxicity at 10 µM was determined as 3.48%.

Turning to `CCOCC1CN(C(=O)c2cnccn2)Cc2cnn(CC3CC3)c21` (centres undefined), the cytotoxicity at 10 µM is -69.6%.

With `COc1cc(COCC2CCN(Cc3ccccn3)CC2)cc(OC)c1`, the cytotoxicity at 10 µM was -3.36%.

For `Cc1noc(C)c1CN1CC[C@H]2[C@@H]1CCC(=O)N2CC1CCOCC1`, the cytotoxicity at 10 µM was -1.38%.

For the compound `c1cncc(CN2CCC(c3ccc4c(c3)OCO4)CC2)c1`, the cytotoxicity at 10 µM was -0.415%.

For the compound `CCN1CCc2cc(-c3cncn3CC(=O)NC(C)(C)C)ccc21`, the cytotoxicity at 10 µM is -18.9%.

For the compound `Cn1cc(C[C@H]2[C@H](O)CCN2CC2CCOCC2)cn1`, the cytotoxicity at 10 µM is -65.7%.

With `CN(C)C(=O)N1Cc2ncn(C)c2C(COCC2CCOCC2)C1` (centres undefined), the cytotoxicity at 10 µM was -69.9%.

As for `CC(=O)NCC(=O)N1CCN(CCN(C)C)c2ncccc2C1`, the cytotoxicity at 10 µM is -104%.

`O=C(O)c1c(-c2cccnc2)ncc2c1CCN(Cc1cccnc1)C2`: the cytotoxicity at 10 µM is -3.14%.

As to `NC(=O)COc1ccc(CNCc2ccc(F)cc2F)cc1`, the cytotoxicity at 10 µM is -14.4%.

As for `COc1ccc(CC(=O)N2Cc3nccn3CC(CN(C)C)C2)cc1` (centres undefined), the cytotoxicity at 10 µM was -116%.

As to `O=C1CO[C@@H]2CN(Cc3ccsc3)C[C@H]2N1Cc1ccncc1`, the cytotoxicity at 10 µM was -73%.

For the compound `CC(=O)N1CC(=O)N(c2cnn(C)c2)CC12CCN(Cc1cccs1)C2` (centres undefined), the cytotoxicity at 10 µM came to 2.26%.

As to `CCN1CCn2c(C)cnc2C12CCN(C(=O)NC)CC2`, the cytotoxicity at 10 µM is 0.906%.

For the compound `O=C(NC[C@H]1OC[C@@H]2CCN(Cc3ccco3)C[C@@H]21)c1ccnnc1`, the cytotoxicity at 10 µM is -143%.

Take `CC(C)n1c(=O)[nH]c2cn(-c3ccccc3)c(=O)n21`: the cytotoxicity at 10 µM is -7.01%.
